JNK3 blocker: JNK3 kinase activity inhibitors, primary screen, biochemical, human, purified enzyme. Mitogen-activated protein kinase 10 (Homo sapiens), P53779. HTS. hit rate 0.61% among 60,000. inhibition, % at 8 µM; in the data active = inhibition above about 17%;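 note: 0% = DMSO and 100% = reference inhibitor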
SF-1 act: activators of human SF-1, primary screen, cell-based, CHO-K1, Gal4-SF-1 LBD, luciferase luminescence | CHO-K1 Gal4-SF-1 LBD luciferase reporter; % increase over DMSO SF-1-specific signal | activation, % at 10 µM | hit rate 1.9% among 65,000;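 active = activation above the mean activation of all tested compounds plus 3 SD, cut at about 50% in these data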
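Compound – one dose, 10 µM compound, 1% DMSO · Test system – transient Gal4-SF-1 LBD reporter, CHO-K1 · Input – 4,000 cells in each well · Read-out basis – percent activation relative to DMSO median and mock-transfected background · Replicates – single measurement per compound · Technique – steady-glow luciferase luminescence, read after 15 min reagent incubation · Timing – 20 h compound treatment, 37 °C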
RORa activator: activators of orphan receptor RORA, primary screen, cell-based, luminescence; CHO-K1 Gal4-RORA LBD luciferase reporter; percent increase over mock-subtracted basal signal; activation, % at 10 µM; hit rate 1.5% among 65,000;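 active = activation above the mean of all tested compounds plus 3 SD, cut at about 49% in these data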;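 note: 0% = DMSO-treated RORA cells and 100% = added signal equal to DMSO minus mock-transfected cells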
MT1-MMP txn act: MT1-MMP promoter reporter activation – cell-based, luciferase luminescence, primary screen; HT1080 MT1-MMP promoter luciferase reporter, overnight; hits give high values; activation factor at 10 µM; hit rate 0.16% among 86,000; AID 750, 2007;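 active = activation factor of at least 2 for MT1-MMP transcription at 10 µM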
ROCK2 inh: inhibitors of human ROCK2 kinase, primary screen, biochemical, high-throughput, luminescence. Rho-associated protein kinase 2 (Homo sapiens), O75116. purified ROCK2, Kinase-Glo ATP depletion luminescence. inhibition, % at 6 µM. hit rate 0.35% among 60,000;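 active = inhibition above the screen-wide mean inhibition plus 3 SD, cut at about 18% in these data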;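 note: plate controls were DMSO wells for no effect and Y-27632 control wells after no-enzyme background subtraction for full effect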
PKA inh: inhibitors of human PKA kinase activity, primary screen, biochemical, ATP-depletion luminescence, Kemptide substrate. cAMP-dependent protein kinase catalytic subunit alpha (Homo sapiens), P17612. PKA Kemptide phosphorylation, Kinase-Glo ATP luminescence. inhibition, % at 6 µM. hit rate 0.1% among 65,000. AID 524, 2006;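 active = inhibition above the screen-wide mean inhibition plus 3 SD, cut at about 21% in these data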
Numbers without * were called inactive; / = no result given. Compounds with a hit are over-represented: about 2.5% of the library has one in this group of screens.

SMILES	JNK3 blocker	SF-1 act	RORa activator	MT1-MMP txn act	ROCK2 inh	PKA inh
Cn1c(CN2CCCC2)nc2cc(NC(=O)c3ccco3)ccc21	0	50*	48	1.3	0	6
COc1ccc(NC(=O)c2cc(C3CC3)on2)c(OC)c1	4	56*	18	1.4	1	8
CCC1=C2CC[C@H]3C(=O)N(c4ccccc4)C(=O)[C@H]3[C@H]2[C@@]2(Cc3ccccc3)C(=NCCc3c[nH]c4ccccc34)OC(=O)N2C1=O	/	/	/	1.2	/	/
O=c1sc(N2CCN(c3ccccc3F)CC2)nc2ccsc12	3	72*	60*	1.4	6	9
COC(=O)c1ccccc1NC(=O)COC(=O)c1ccco1	21*	-17	-33	1	2	2
Cc1ccc(-n2ncc3c(N4CCCC(C)C4)ncnc32)c(C)c1 (stereo not given)	5	59*	43	1.1	2	10
O=C(Nc1ccc(S(=O)(=O)N2CCCCCC2)cc1)c1ccc(Br)o1	11	13	50*	1.3	5	10
c1cncc(Nc2nc(-c3cccs3)cs2)c1	-5	76*	59*	1.4	5	10
COc1ccccc1-c1cc(C(=O)Nc2cccnc2)no1	-1	14	20	0.7	5	7
O=S(=O)(N1CCOCC1)n1c(Cc2ccccc2)nc2ccccc21	2	7	-18	1.4	7	2
c1ccc(-n2nc3c(ccc4cnnc43)[nH]2)cc1	30*	36	55*	1.7	8	1
O=C1c2ccccc2S(=O)(=O)N1CC1CC(c2ccccc2)=NO1 (stereo not given)	-2	30	49*	1.8	7	9
N/C(COc1ccccc1)=N\NC(=O)c1cccnc1Oc1ccccc1	/	/	/	1.1	/	/
Cn1c(C(=O)N2CCN(Cc3ccc4c(c3)OCO4)CC2)cc2c(=O)n(C)c3ccccc3c21	24*	4	8	1.1	-4	9
COC(=O)c1ccc(C(NC(=O)OCc2ccccc2)/C(=C/[C@@H](C)C(=O)Nc2ccccc2)C(F)(F)F)cc1 (stereo not given in full)	/	/	/	1.1	/	/
CCOc1ccc2nc(N3CCCCCC3)sc2c1	-7	58*	36	1.2	0	3
Cc1cccc(C2Nc3ccccc3C(=O)N2c2ccccc2)n1 (stereo not given)	-4	-12	0	1.1	6	8
Cc1nnc(SCC(=O)Nc2cccc(C(F)(F)F)c2)[nH]c1=O	-9	-20	-2	1.2	7	12
CCCCn1c(=O)[nH]c(=O)c2c1nc(-c1ccc(C#N)cc1)n2C1CCCC1	2	1	-14	1.1	3	10
COC(=O)c1ccccc1NC(=O)COC(=O)CSCC(=O)N1CCOCC1	19*	-4	0	1.2	7	8
CC(=O)Nc1cccc(NC(=O)c2oc3ccccc3c2C)c1	4	51*	48	/	3	6
CC(=O)Nc1ccc(C(=O)Nc2ccc3c(c2)OCO3)cc1	0	31	29	1.2	6	10
Cn1cccc1CNC(=O)Nc1ccc(Cl)cc1	-10	54*	16	1.6	-2	4
Nc1nc(SCc2ccccc2)ns1	8	55*	24	1.4	0	5
CC(C)(C)C1CCc2c(sc3c2C(=O)NC(c2ccco2)N3)C1 (stereo not given)	5	14	26	1.7	12	8
SMILES	JNK3 blocker	SF-1 act	RORa activator	MT1-MMP txn act	ROCK2 inh	PKA inh
c1ccc(-c2n[nH]c(-c3ccccn3)n2)cc1	/	/	/	1.1	/	/
O=C1c2ccccc2NC(c2ccccn2)N1c1ccc(Cl)cc1 (stereo not given)	3	64*	51*	1.5	6	15
COC(=O)[C@@H]1C[C@@]2(O)[C@@H](O)[C@@H](O)[C@@H](O)C[C@H]2N1Cc1ccc(N2CCOCC2)cc1	/	/	/	1.1	/	/
Cc1ccc(NC(=O)C2C3C=CC4(CN(Cc5cccnc5)C(=O)C24)O3)cc1 (stereo not given)	-5	-25	25	1.3	-9	1
CCn1c(SCc2nc3ccccc3s2)nc2cc(S(=O)(=O)N3CCOCC3)ccc21	-5	63*	29	1.6	4	5
Fc1cccc(CSc2nc3ccncc3[nH]2)c1	2	51*	25	1.3	3	7

Screens (PubChem BioAssay)
